ROMK primary: human ROMK K+ channel modulation, primary screen | 130,000 compounds, 2% hits | P48048 | Tet-inducible ROMK, thallium flux fluorescence; actives lie on both sides | B-score at 10 µM;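 active = signal ratio slope over the read window, or its plate-corrected B-score, at least 3 SD from the plate mean, either direction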;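 note: B-score of the F/F0 ratio slope over 7 to 12 s after thallium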
Cl transport mod: KCC2 (human) Cl- transport modulation. AID 1456. 190,000 compounds, 2.2% hits. KCC2 cells, thallium flux FluoZin-2 fluorescence. B-score of Tl+ flux slope (higher = more flux/activation; lower = inhibition) at 10 µM. Q9H2X9;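 active = thallium flux slope and its plate-corrected score both differing from the plate sample mean at a set confidence after two filtering rounds, in either direction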;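 note: slope of fluorescence scaled to starting intensity during 10 to 20 s after thallium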
Target sequence (Q9H2X9 whole entry, looked up): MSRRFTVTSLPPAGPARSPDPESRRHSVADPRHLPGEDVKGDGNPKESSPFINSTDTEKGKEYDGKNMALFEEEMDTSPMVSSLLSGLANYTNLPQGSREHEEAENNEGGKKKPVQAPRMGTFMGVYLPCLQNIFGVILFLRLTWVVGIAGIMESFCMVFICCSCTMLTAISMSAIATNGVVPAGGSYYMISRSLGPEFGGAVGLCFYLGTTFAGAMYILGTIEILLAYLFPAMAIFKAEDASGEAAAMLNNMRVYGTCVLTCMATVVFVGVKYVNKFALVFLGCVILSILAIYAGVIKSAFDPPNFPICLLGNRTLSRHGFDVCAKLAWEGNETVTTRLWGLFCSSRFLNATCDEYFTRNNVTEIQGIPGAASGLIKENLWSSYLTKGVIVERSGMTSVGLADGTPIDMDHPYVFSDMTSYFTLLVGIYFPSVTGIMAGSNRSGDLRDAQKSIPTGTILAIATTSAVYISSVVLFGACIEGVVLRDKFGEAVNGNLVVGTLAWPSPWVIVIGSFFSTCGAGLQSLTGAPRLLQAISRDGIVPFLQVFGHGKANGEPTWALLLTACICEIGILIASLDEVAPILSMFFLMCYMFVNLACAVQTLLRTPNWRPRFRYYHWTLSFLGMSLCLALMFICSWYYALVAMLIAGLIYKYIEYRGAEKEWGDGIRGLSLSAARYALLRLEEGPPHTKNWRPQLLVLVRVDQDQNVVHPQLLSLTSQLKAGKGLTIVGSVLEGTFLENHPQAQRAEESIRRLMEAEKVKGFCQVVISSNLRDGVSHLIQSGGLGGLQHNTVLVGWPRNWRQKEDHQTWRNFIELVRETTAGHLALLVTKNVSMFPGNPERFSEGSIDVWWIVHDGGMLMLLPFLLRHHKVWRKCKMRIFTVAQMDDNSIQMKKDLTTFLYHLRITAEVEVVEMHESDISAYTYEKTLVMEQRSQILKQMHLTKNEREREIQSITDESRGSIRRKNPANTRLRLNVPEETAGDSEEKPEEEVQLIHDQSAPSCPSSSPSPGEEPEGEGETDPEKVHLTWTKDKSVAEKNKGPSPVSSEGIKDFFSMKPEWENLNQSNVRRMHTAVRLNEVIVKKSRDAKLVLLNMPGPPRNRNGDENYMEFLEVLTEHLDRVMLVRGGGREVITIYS
MDM2 E3 inh: inhibitors of human Mdm2 E3 ubiquitin ligase; Q00987; 210,000 compounds, 0.11% hits; AID 1230; cell-based MDM2 ubiquitination luciferase reporter, 2 h; 0 = plate control, 100 = twice control, blank-subtracted; signal enhancement, % at 5 µM;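 active = signal enhancement of 30% or more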;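 note: luminescence tracks abundance of the self-degrading MDM2-luciferase fusion protein; higher signal means inhibition of MDM2 E3 ligase activity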
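Assay system: stable mammalian line carrying autodegrading MDM2–luciferase fusion reporter; amount: 2000 cells seeded into each well; buffer or medium: DMEM; benchmarks: plate control and blank wells; signal: luciferase luminescence; timing: 2 h compound exposure at 37 °C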
Redox H2O2 prof: compounds producing H2O2 with reducing agent – biochemical, NIH compound library profiling, artefact control for MLSCN library redox annotation, primary screen. DTT-dependent redox cycling H2O2, phenol red/HRP absorbance; 100% = 100 µM peroxide control, 0% = buffer. activation, % at 10 µM. 200,000 compounds, 0.03% hits. AID 878;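 active = activation of at least 50% relative to the plate's high and low controls in the primary single-dose screen; inactive = activation below 50%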;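 note: compound incubated with DTT at 0.8 mM final as the reducing agent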
p97 ATPase inh: inhibitors of human p97 ATPase; P55072; recombinant p97 ATPase, Kinase-Glo ATP luminescence, 3 h; inhibition, % at 8 µM; 220,000 compounds, 0.42% hits; AID 1481; in the data active = inhibition above about 15%
PKD1 inh: blocks activity of human protein kinase D1; Q15139; PKD1 kinase fluorescence polarization assay; inhibition, % (concentration not given with the values); 200,000 compounds, 0.056% hits; in the data active = inhibition above about 50%
Redox H2O2 DR: generates H2O2 by DTT-dependent redox cycling, confirmed in dose response; shares compounds with Redox H2O2 prof; phenol red-HRP absorbance; EC50, µM; 60 compounds, 40% hits;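 active = EC50 under a set limit for hydrogen peroxide production with the reducing agent DTT present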
p97 confirm: confirmation of human p97 ATPase inhibitors; recombinant p97 ATPase, Kinase-Glo ATP luminescence; inhibition, % at 8 µM; 760 compounds, 44% hits; shares compounds with p97 ATPase inh; AID 1517;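 active = percent inhibition of p97 ATPase above a set limit, the primary screen's mean plus 3 SD, cut at about 15% in these data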
Hits are given with their value. A selection: hits, their analogues and other compounds. The true share with any hit is near 3.4%.

Cc1ccc(-n2c(C3CC3c3ccc(Cl)cc3)n[nH]c2=S)cc1 (centres undefined) was read as ROMK primary inactive, Cl transport mod inactive, MDM2 E3 inh inactive, Redox H2O2 prof inactive, p97 ATPase inh inactive and PKD1 inh inactive.
Screening CCCNC(=O)N1CCN(c2nc(C(C)C)c3c(c2C#N)CC(C)(C)OC3)CC1 returned MDM2 E3 inh inactive, Redox H2O2 prof inactive, p97 ATPase inh inactive and PKD1 inh inactive.
CC(=O)N(/N=C1\Sc2ccccc2C1=O)c1cccc(C)c1 was read as Cl transport mod inactive, MDM2 E3 inh inactive, Redox H2O2 prof 296.2, p97 ATPase inh 15.0, PKD1 inh inactive, Redox H2O2 DR 26 and p97 confirm 24.2.
Screening Cc1oc2c(c1C(=O)c1ccc(Cl)cc1)C(=O)C(=O)c1ccccc1-2 returned Cl transport mod inactive, MDM2 E3 inh inactive, Redox H2O2 prof 344.2, p97 ATPase inh inactive, PKD1 inh inactive and Redox H2O2 DR 6.44.
`CCOC(=O)c1oc2nc(C)c3c(c2c1N)CC(C)(C)OC3` gave ROMK primary inactive, MDM2 E3 inh inactive, Redox H2O2 prof inactive, p97 ATPase inh inactive and PKD1 inh inactive.
Screening Cc1cccc(C)c1NC(=O)c1c(-c2ccccc2)noc1C returned ROMK primary inactive, MDM2 E3 inh inactive, Redox H2O2 prof inactive, p97 ATPase inh inactive and PKD1 inh inactive.
Screening CCOC(=O)C1(CC2CCCCO2)CCN(Cc2nc3ccccc3[nH]2)CC1 (centres undefined) returned ROMK primary inactive, Cl transport mod inactive, MDM2 E3 inh inactive, Redox H2O2 prof inactive, p97 ATPase inh inactive and PKD1 inh inactive.
For Cc1ccc(C(=O)c2c(C)oc3c2C(=O)C(=O)c2ccccc2-3)cc1 the results were Cl transport mod inactive, MDM2 E3 inh inactive, Redox H2O2 prof 457.8, p97 ATPase inh 21.6, PKD1 inh inactive, Redox H2O2 DR inactive and p97 confirm 19.5.
O=C(Nc1ccc(Cl)cc1)N1CCN(c2ccccc2)CC1 was read as Cl transport mod inactive, MDM2 E3 inh inactive, Redox H2O2 prof inactive, p97 ATPase inh inactive and PKD1 inh inactive.
For COc1ccc(CN2C(=O)c3cccnc3C2O)cc1 (centres undefined) the results were Cl transport mod inactive, MDM2 E3 inh inactive, Redox H2O2 prof 67.8, p97 ATPase inh inactive, PKD1 inh inactive and Redox H2O2 DR inactive.
Screening CCOc1cc(Br)c(C(=O)O)cc1OCC returned Cl transport mod inactive, MDM2 E3 inh inactive, Redox H2O2 prof inactive, p97 ATPase inh inactive and PKD1 inh inactive.
`CCCn1c(C(O)c2ccc(OC)cc2)nc2ccccc21` (centres undefined) gave MDM2 E3 inh inactive, Redox H2O2 prof inactive, p97 ATPase inh inactive and PKD1 inh inactive.
`CCOC(=O)c1c2c(n(C)c1C)C(=O)C(=O)c1ccc(Br)cc1-2` gave ROMK primary inactive, Redox H2O2 prof 322.3, p97 ATPase inh inactive, PKD1 inh inactive and Redox H2O2 DR 0.04.
Cc1ccc(N2CCN(C(=O)CNS(=O)(=O)c3ccc(Br)s3)CC2C)cc1 (centres undefined) was read as Cl transport mod inactive, MDM2 E3 inh inactive, Redox H2O2 prof inactive, p97 ATPase inh inactive and PKD1 inh inactive.
`COc1cc(OC)cc(C(=O)N2CCN(C(=O)c3ccc(-c4ccccc4)cc3)CC2)c1` gave ROMK primary inactive, Cl transport mod inactive, MDM2 E3 inh inactive, Redox H2O2 prof inactive, p97 ATPase inh inactive and PKD1 inh inactive.
For O=C1c2oc3ccc(F)cc3c(=O)c2C(c2ccc(F)cc2)N1CCCN1CCOCC1 (centres undefined) the results were Cl transport mod inactive, Redox H2O2 prof inactive, p97 ATPase inh inactive and PKD1 inh inactive.
`CC(=O)Nc1cc(OC(C)=O)c2nonc2c1OC(C)=O` gave ROMK primary -4.24, Redox H2O2 prof 113.1, p97 ATPase inh 29.6, PKD1 inh inactive, Redox H2O2 DR 7.85 and p97 confirm 31.6.
Screening O=C(COC(=O)c1ccc([N+](=O)[O-])s1)NCc1ccccc1 returned Cl transport mod inactive, MDM2 E3 inh inactive, Redox H2O2 prof 113.0, p97 ATPase inh inactive, PKD1 inh inactive and Redox H2O2 DR 39.2.
Screening CCOc1ccc2c(=O)c(Oc3ccccc3)c(C)oc2c1 returned MDM2 E3 inh inactive, Redox H2O2 prof 57.0, p97 ATPase inh inactive, PKD1 inh inactive and Redox H2O2 DR inactive.
Screening O=S(=O)(Nc1cc2nc3ccccc3nc2n1Cc1ccccc1)c1ccc(Cl)cc1 returned Cl transport mod inactive, MDM2 E3 inh inactive, Redox H2O2 prof 85.0, p97 ATPase inh 30.5, PKD1 inh inactive, Redox H2O2 DR inactive and p97 confirm 43.4.
O=C(CSc1nnnn1-c1ccc(F)cc1)Nc1nc2ccccc2s1 was read as Cl transport mod inactive, MDM2 E3 inh inactive, Redox H2O2 prof inactive, p97 ATPase inh inactive and PKD1 inh inactive.
For CCOC(=O)c1c(NCc2ccccc2)n[nH]c1C the results were ROMK primary inactive, Cl transport mod inactive, MDM2 E3 inh inactive, Redox H2O2 prof inactive, p97 ATPase inh inactive and PKD1 inh inactive.
`CNC1=C(N(C(C)=O)c2ccc(Br)cc2)C(=O)c2ccccc2C1=O` gave ROMK primary inactive, Cl transport mod inactive, MDM2 E3 inh inactive, Redox H2O2 prof 107.6, p97 ATPase inh inactive, PKD1 inh inactive and Redox H2O2 DR inactive.
C=CCn1c(NS(=O)(=O)c2ccccc2)c(S(=O)(=O)c2ccc(C)cc2)c2nc3ccccc3nc21 was read as Cl transport mod inactive, MDM2 E3 inh inactive, Redox H2O2 prof 99.2, p97 ATPase inh 31.4, PKD1 inh inactive, Redox H2O2 DR inactive and p97 confirm 29.0.
Screening COc1ccc(/C=C2\CCOC2=O)cc1 returned Cl transport mod inactive, MDM2 E3 inh inactive, Redox H2O2 prof inactive, p97 ATPase inh inactive and PKD1 inh inactive.
`Cc1cc(C)c(S(=O)(=O)/N=C2/C=C(Sc3ncn[nH]3)C(=O)c3ccccc32)cc1C` gave ROMK primary -4.9, Cl transport mod inactive, MDM2 E3 inh inactive, Redox H2O2 prof 142.9, p97 ATPase inh inactive, PKD1 inh inactive and Redox H2O2 DR 23.3.

Source: PubChem BioAssay
